The text below walks through data of ChEMBL document CHEMBL4706502, “Synthesis and structure activity relationships of cyanopyridone based anti-tuberculosis agents” (Eur J Med Chem, 2020).

The source made the active and inactive calls. The rule behind the calls is not given here. Some results are limits rather than exact numbers.

For data set [1], the system named is Mycobacterium tuberculosis. Kind of data set: Antitubercular activity against Mycobacterium tuberculosis H37Rv ATCC 27294 assessed as reduction in microbial growth under 7H9/glucose medium after 1 week by two fold serial dilution method. In kind it is functional. Conditions: H37Rv ATCC 27294, 168 h, time 1 weeks. A digest of the protocol:
(§1)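 M. tuberculosis H37Rv grown to OD650nm 0.2-0.3 and diluted 1000-fold; about 1× 10^4 bacteria per well. Compounds taken from DMSO stocks and 2-fold serially diluted, in duplicate. Incubated 37 °C for 1 week, read by inverted mirror. MIC = lowest concentration giving complete growth inhibition. Isoniazid positive control, DMSO negative control. Media: GAST/Fe pH 6.6 or 7H9/glucose/casitone/Tyloxapol.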

Data set [2] deals with Mycobacterium tuberculosis. Kind of data set: Antitubercular activity against Mycobacterium tuberculosis H37Rv ATCC 27294 assessed as reduction in microbial growth under GAST/Fe medium after 1 week by two fold serial dilution method. In kind it is functional. The following applies: H37Rv ATCC 27294, 168 h, time 1 weeks. The essentials: as §1
Data set [3] can be described thus: Cytotoxicity against human MRC5 cells assessed as reduction in cell viability after 24 hrs by NRU assay. In kind it is cell-based.
A short description of data set [4]: Inhibition of wild-type Mycobacterium tuberculosis thymidylate kinase expressed in Escherichia coli BLi5 competent cells using dTMP as substrate by lactate dehydrogenase, pyruvate kinase and nucleoside diphosphate kinase coupled spectrophotometric method. A digest of the protocol:
(§2)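 Purified MtbTMPK in a coupled spectrophotometric assay. Substrates fixed at dTMP 0.05 mM and ATP 0.5 mM. Compounds in DMSO, serially diluted; IC50 calculated, or no inhibition recorded at 0.2 mM.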

Data set [5] is described as follows: Selectivity index, ratio of CC50 for human MRC5 cells to ratio of MIC99 for antitubercular activity against Mycobacterium tuberculosis H37Rv ATCC 27294 assessed as reduction in microbial growth under GAST/Fe medium. In kind it is toxicity. Conditions: read-out: Selectivity Index.
Data set [6] can be described thus: Selectivity index, ratio of CC50 for human MRC5 cells to ratio of MIC99 for antitubercular activity against Mycobacterium tuberculosis H37Rv ATCC 27294 assessed as reduction in microbial growth under 7H9/glucose medium. The class given is toxicity. Conditions: read-out: Selectivity Index.
For data set [7], the system named is Mycobacterium tuberculosis. As to the kind of experiment: Inhibition of wild-type Mycobacterium tuberculosis thymidylate kinase expressed in Escherichia coli BLi5 competent cells at 0.2 mM using dTMP as substrate by lactate dehydrogenase, pyruvate kinase and nucleoside diphosphate kinase coupled spectrophotometric method. A digest of the protocol:
as §2

In general, MIC99 refers to the lowest concentration that inhibits either 99% of growth or 99% of the strains tested, depending on the study. Usually CC50 stands for the concentration at which the toxic effect on the cells reaches its halfway point. Consider `CS(=O)(=O)c1c(-c2ccc(C(F)(F)F)cc2)c[nH]c(=O)c1C#N`, for which the MIC99 in data set [1] and in data set [2] was greater than 50 µM throughout. Besides, the CC50 at 24 h in data set [3] was greater than 64 µM.

`CS(=O)(=O)c1c(-c2cccc(Cl)c2)c[nH]c(=O)c1C#N`: the MIC99 in data set [1] and in data set [2] was greater than 50 µM each time. Moreover, the 50% cytotoxic concentration (CC50) at 24 h in data set [3] was greater than 64 µM.

Usually IC50 stands for the concentration needed to halve the response being measured. The low end stands for higher potency, the high end for lower potency. As to `CSc1c(-c2ccccc2)c[nH]c(=O)c1C#N`, the half-maximal inhibitory concentration (IC50) in data set [4] came to 206 µM. For the same molecule, the MIC99 is 100 µM in data set [1] and no less than 100 µM in data set [2]. Moreover, in data set [3], the cytotoxic concentration (CC50) at 24 h was determined as 64 µM.

Take `Cc1ccc(Oc2cccc(-c3c[nH]c(=O)c(C#N)c3[S+](C)[O-])c2)cc1` (centres undefined): the MIC99 in data set [1] came out at 25 µM; in data set [2] it was 6.25 µM. The half-maximal cytotoxic concentration (CC50) at 24 h in data set [3] stood at 30 µM.

As to `COc1ccc(-c2c[nH]c(=O)c(C#N)c2[S+](C)[O-])cc1` (centres undefined), the MIC99 in data set [1] and in data set [2] was greater than 100 µM each time. Moreover, the CC50 at 24 h in data set [3] was greater than 64 µM.

As to `C[S+]([O-])c1c(-c2ccc(-c3ccccc3)cc2)c[nH]c(=O)c1C#N` (centres undefined), the values for the MIC99 in data set [1] and in data set [2] were 1.2 µM and 2.3 µM, respectively. Also, the CC50 at 24 h in data set [3] was greater than 64 µM. Also, the values for the selectivity ratio in data set [5] and in data set [6] were 27.8 and 50, respectively.

Regarding `C[S+]([O-])c1c(-c2ccc(Oc3ccccc3)cc2)c[nH]c(=O)c1C#N` (centres undefined), the inhibition result in data set [7] is “inactive”. The MIC99 in data set [1] worked out at 25 µM; in data set [2], 3.13 µM. Further, the CC50 at 24 h in data set [3] is greater than 64 µM.

For the molecule `C[S+]([O-])c1c(-c2cccc(OCc3cccc(Cl)c3)c2)c[nH]c(=O)c1C#N` (centres undefined), the MIC99 in data set [1] and in data set [2] was 9.4 µM in each case. In addition, the 50% cytotoxic concentration (CC50) at 24 h in data set [3] is greater than 64 µM.

In the case of `CS(=O)(=O)c1c(-c2ccc(Cl)c(Cl)c2)c[nH]c(=O)c1C(N)=O`, the MIC99 in data set [2] is 19 µM. The cytotoxic concentration (CC50) at 24 h in data set [3] was greater than 64 µM.

Regarding `C[S+]([O-])c1c(-c2ccc(Oc3ccc(Cl)cc3)cc2)c[nH]c(=O)c1C#N` (centres undefined), the MIC99 in data set [1] and in data set [2] was 9.4 µM each time. The CC50 at 24 h in data set [3] was 25 µM.

On to `NNC(=O)c1ccncc1` [ISONIAZID], for which the MIC99 in data set [1] was determined as 0.15 µM; in data set [2], 0.2 µM.

With `C[S+]([O-])c1c(-c2cccc(OCc3ccc(Cl)cc3)c2)c[nH]c(=O)c1C#N` (centres undefined), the MIC99 in data set [1] and in data set [2] was 9.4 µM throughout. Moreover, the CC50 at 24 h in data set [3] came to 31 µM.

For `C[S+]([O-])c1c(-c2cccc(Oc3ccccc3)c2)c[nH]c(=O)c1C#N` (centres undefined), in data set [7], the inhibition entry is “inactive”. Moreover, the MIC99 in data set [1] was found to be 37 µM. For the same molecule, the cytotoxic concentration (CC50) at 24 h in data set [3] was 32 µM.

With `C[S+]([O-])c1c(-c2ccc(Cl)c(Cl)c2)c[nH]c(=O)c1C(N)=O` (centres undefined), the MIC99 was 50 µM in data set [1] and no less than 50 µM in data set [2]. The CC50 at 24 h in data set [3] was found to be 16 µM.

Regarding `C[S+]([O-])c1c(-c2cccc(Oc3ccc(Cl)cc3)c2)c[nH]c(=O)c1C#N` (centres undefined), the MIC99 in data set [1] was 12.5 µM; in data set [2] it was 9.5 µM. In addition, in data set [3], the cytotoxic concentration (CC50) at 24 h came out at 24 µM.

In the case of `C[S+]([O-])c1c(-c2ccccc2)c[nH]c(=O)c1C#N` (centres undefined), the inhibition result in data set [7] was “inactive”. The MIC99 in data set [1] is 25 µM; in data set [2], 37 µM. Also, the half-maximal cytotoxic concentration (CC50) at 24 h in data set [3] is greater than 64 µM.

As for `C[S+]([O-])c1c(-c2ccc(OCc3ccccc3)cc2)c[nH]c(=O)c1C#N` (centres undefined), the MIC99 in data set [1] stood at 9.4 µM; in data set [2] it was 4.7 µM. Also, the cytotoxic concentration (CC50) at 24 h in data set [3] turned out to be 25 µM.

As for `C[S+]([O-])c1c(-c2ccc(Br)cc2)c[nH]c(=O)c1C#N` (centres undefined), the results for the MIC99 in data set [1] and in data set [2] were 12.5 µM and 19 µM, respectively. Also, in data set [3], the half-maximal cytotoxic concentration (CC50) at 24 h was greater than 64 µM.

Turning to `C[S+]([O-])c1c(-c2cccc(Oc3ccc(Cl)c(Cl)c3)c2)c[nH]c(=O)c1C#N` (centres undefined), the MIC99 in data set [1] stood at 12.5 µM; in data set [2], 19 µM. Besides, in data set [3], the CC50 at 24 h was 8 µM.

Regarding `C[S+]([O-])c1c(-c2ccc(Cl)c(Cl)c2)c[nH]c(=O)c1C#N` (centres undefined), the MIC99 in data set [1] worked out at 19 µM; in data set [2], 12.5 µM. In addition, the CC50 at 24 h in data set [3] was greater than 64 µM.

With `Cc1ccc(Oc2ccc(-c3c[nH]c(=O)c(C#N)c3[S+](C)[O-])cc2)cc1` (centres undefined), the MIC99 in data set [1] stood at 9.4 µM; in data set [2], 4.7 µM. For the same molecule, in data set [3], the CC50 at 24 h amounted to 28 µM.

Take `C[S+]([O-])c1c(-c2ccc(C(F)(F)F)cc2)c[nH]c(=O)c1C#N` (centres undefined): the MIC99 was 37 µM in data set [1] and 19 µM in data set [2]. The 50% cytotoxic concentration (CC50) at 24 h in data set [3] is greater than 64 µM.

`C[S+]([O-])c1c(-c2ccccc2Oc2ccccc2)c[nH]c(=O)c1C#N` (centres undefined): the inhibition result in data set [7] was “inactive”. The MIC99 in data set [1] worked out at 50 µM; in data set [2] it was 9.4 µM. Moreover, in data set [3], the CC50 at 24 h was found to be 30 µM.

Consider `C[S+]([O-])c1c(-c2cccc(OCc3ccccc3)c2)c[nH]c(=O)c1C#N` (centres undefined), for which the MIC99 in data set [1] amounted to 19 µM; in data set [2] it was 6.25 µM. Also, the CC50 at 24 h in data set [3] was determined as 25 µM.

For `C[S+]([O-])c1c(-c2cccc(OCc3ccccc3Cl)c2)c[nH]c(=O)c1C#N` (centres undefined), the values for the MIC99 in data set [1] and in data set [2] were 9.4 µM and 4.7 µM, respectively. Moreover, the half-maximal cytotoxic concentration (CC50) at 24 h in data set [3] was found to be 25 µM.

As for `COc1ccc(Oc2ccc(-c3c[nH]c(=O)c(C#N)c3[S+](C)[O-])cc2)cc1` (centres undefined), the figures for the MIC99 in data set [1] and in data set [2] were 19 µM and 9.4 µM, respectively. The half-maximal cytotoxic concentration (CC50) at 24 h in data set [3] is 23 µM.

On to `C[S+]([O-])c1c(-c2ccc(Cl)cc2)c[nH]c(=O)c1C#N` (centres undefined), for which the MIC99 in data set [1] was 19 µM; in data set [2], 25 µM. In addition, the cytotoxic concentration (CC50) at 24 h in data set [3] is greater than 64 µM.

Consider `C[S+]([O-])c1c(-c2cccc(OCc3ccc(Cl)c(Cl)c3)c2)c[nH]c(=O)c1C#N` (centres undefined), for which the MIC99 in data set [1] and in data set [2] was 9.4 µM each time. Moreover, in data set [3], the CC50 at 24 h was greater than 64 µM.

In data set [4], `C[S+]([O-])c1cc(-c2cccc(Br)c2)[nH]c(=O)c1C#N` (centres undefined) returned an IC50 of 28 µM. Moreover, the MIC99 in data set [1] and in data set [2] was 19 µM each time.

For `C[S+]([O-])c1c(-c2cccc(Cl)c2)c[nH]c(=O)c1C#N` (centres undefined), the figures for the MIC99 in data set [1] and in data set [2] were 19 µM and 37 µM, respectively. For the same molecule, the half-maximal cytotoxic concentration (CC50) at 24 h in data set [3] was greater than 64 µM.

In the case of `CS(=O)(=O)c1c(-c2ccccc2Cl)c[nH]c(=O)c1C#N`, the MIC99 is 37 µM in data set [1] and greater than 50 µM in data set [2]. Further, the CC50 at 24 h in data set [3] was greater than 64 µM.

Take `COc1ccc(Oc2cccc(-c3c[nH]c(=O)c(C#N)c3[S+](C)[O-])c2)cc1` (centres undefined): the MIC99 in data set [1] was 25 µM; in data set [2] it was 6.25 µM. Besides, in data set [3], the 50% cytotoxic concentration (CC50) at 24 h came out at 30 µM.

Consider `C[S+]([O-])c1c(-c2ccccc2Cl)c[nH]c(=O)c1C#N` (centres undefined), for which the values for the MIC99 in data set [1] and in data set [2] were 12.5 µM and 37 µM, respectively. Further, in data set [3], the CC50 at 24 h is greater than 64 µM.

For the molecule `C[S+]([O-])c1c(-c2cccc(OCc3ccccc3[N+](=O)[O-])c2)c[nH]c(=O)c1C#N` (centres undefined), the figures for the MIC99 in data set [1] and in data set [2] were 37 µM and 19 µM, respectively. Moreover, in data set [3], the half-maximal cytotoxic concentration (CC50) at 24 h was 64 µM.

Regarding `C[S+]([O-])c1c(-c2ccc(Oc3ccc(Cl)c(Cl)c3)cc2)c[nH]c(=O)c1C#N` (centres undefined), the values for the MIC99 in data set [1] and in data set [2] were 9.4 µM and 19 µM, respectively. The CC50 at 24 h in data set [3] was 28 µM.
